Results: ChEMBL document CHEMBL1141228, “Conformationally constrained CCK4 analogues incorporating IBTM and BTD beta-turn mimetics” (J Med Chem, 2005)

Experiments:
[1] = target: T1, Cholecystokinin receptor type A (Rattus norvegicus, UniProt P30551); assay: Displacement of [3H]propionylCCK8 from rat pancreatic CCK1
T1 sequence (P30551 whole entry): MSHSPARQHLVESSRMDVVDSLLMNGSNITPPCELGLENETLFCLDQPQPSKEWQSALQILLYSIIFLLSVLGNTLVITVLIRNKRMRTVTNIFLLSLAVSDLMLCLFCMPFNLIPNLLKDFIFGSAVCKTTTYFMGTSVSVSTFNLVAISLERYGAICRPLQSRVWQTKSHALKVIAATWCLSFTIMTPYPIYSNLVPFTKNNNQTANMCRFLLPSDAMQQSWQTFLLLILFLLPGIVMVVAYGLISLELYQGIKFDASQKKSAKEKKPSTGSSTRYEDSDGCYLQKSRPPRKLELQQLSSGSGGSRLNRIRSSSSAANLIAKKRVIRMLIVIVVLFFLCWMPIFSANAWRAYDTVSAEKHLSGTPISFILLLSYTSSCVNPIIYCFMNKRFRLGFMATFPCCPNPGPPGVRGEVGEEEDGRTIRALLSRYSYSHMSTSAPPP
How it was run: (§1)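 Binding run on rat tissue homogenates: pancreas for CCK1, cerebral cortex for CCK2. Seven concentrations of test compound, each in duplicate. Values are means or mean ± SEM of at least three experiments.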

Cholecystokinin receptor = target: T2, Cholecystokinin receptor (Rattus norvegicus, UniProt P30551+P30553); assay: Antagonizing activity of CCK8 induced amylase secretion from rat pancreatic acini
T2 sequence (P30551 whole entry): T1 sequence (P30551 whole entry)
T2 sequence (P30553 whole entry): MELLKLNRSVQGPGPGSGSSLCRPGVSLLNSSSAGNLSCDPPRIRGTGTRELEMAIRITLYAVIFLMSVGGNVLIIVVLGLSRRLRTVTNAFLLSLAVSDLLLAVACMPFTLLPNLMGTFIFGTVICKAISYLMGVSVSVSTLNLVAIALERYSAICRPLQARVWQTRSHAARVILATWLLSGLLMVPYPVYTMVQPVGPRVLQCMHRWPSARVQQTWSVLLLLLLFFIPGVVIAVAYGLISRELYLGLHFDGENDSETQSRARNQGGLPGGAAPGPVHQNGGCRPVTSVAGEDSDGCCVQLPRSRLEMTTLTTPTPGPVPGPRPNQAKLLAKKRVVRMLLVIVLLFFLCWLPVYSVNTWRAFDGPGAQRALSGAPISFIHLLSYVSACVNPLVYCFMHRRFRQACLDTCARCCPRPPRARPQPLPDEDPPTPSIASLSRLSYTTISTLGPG
How it was run: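 Rat pancreas digested with collagenase (70 U/mL) in three 10-min incubations at 37 °C under O2 to give dispersed acini. Acini incubated 30 min at 37 °C under pure O2 with agitation, 0.1 nM CCK8 as stimulus, test compound at increasing concentrations. Amylase measured by kit; release expressed as percent of acinar amylase; percent inhibition computed against vehicle control; IC50 derived.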

[2] = target: T3, Gastrin/cholecystokinin type B receptor (Rattus norvegicus, UniProt P30553); assay: Displacement of [3H]propionylCCK8 from rat cerebral cortex CCK2; assay type: tissue-based; how it was run: as §1
T3 sequence (P30553 whole entry): T2 sequence (P30553 whole entry)

| IC50 [1] [µM] | IC50 (Cholecystokinin receptor) [µM] | IC50 [2] [µM] | SMILES |
| --- | --- | --- | --- |
| > 1 | – | > 10 | CC(C)(C)OC(=O)N[C@H](Cc1c[nH]c2ccccc12)C(=O)N[C@H]1CC[C@@H]2SC[C@@H](C(=O)N[C@@H](Cc3ccccc3)C(N)=O)N2C1=O |
| > 1 | – | > 10 | CC(C)(C)OC(=O)N[C@@H](Cc1c[nH]c2ccccc12)C(=O)N[C@H]1CC[C@@H]2SC[C@@H](C(=O)N[C@H](Cc3ccccc3)C(N)=O)N2C1=O |
| 0.582 | – | > 10 | CC(C)(C)OC(=O)N[C@H](Cc1c[nH]c2ccccc12)C(=O)N[C@@H]1C[C@H]2c3[nH]c4ccccc4c3C[C@H](C(=O)N[C@H](Cc3ccccc3)C(N)=O)N2C1=O |
| > 1 | – | > 10 | CC(C)(C)OC(=O)N[C@H](Cc1c[nH]c2ccccc12)C(=O)N[C@H]1CC[C@@H]2SC[C@@H](C(=O)N[C@H](Cc3ccccc3)C(N)=O)N2C1=O |
| > 10 | – | > 10 | COC(=O)[C@H](Cc1ccccc1)NC(=O)[C@@H]1Cc2c([nH]c3ccccc23)[C@H]2C[C@H](NC(=O)[C@H](Cc3c[nH]c4ccccc34)NC(=O)OC(C)(C)C)C(=O)N21 |
| 0.625 | – | > 10 | CC(C)(C)OC(=O)N[C@@H](Cc1c[nH]c2ccccc12)C(=O)N[C@H]1C[C@@H]2c3[nH]c4ccccc4c3C[C@@H](C(=O)N[C@@H](Cc3ccccc3)C(N)=O)N2C1=O |

Continued, compound first:

| SMILES | IC50 [1] [µM] | IC50 (Cholecystokinin receptor) [µM] | IC50 [2] [µM] |
| --- | --- | --- | --- |
| CC(C)(C)OC(=O)N[C@H](Cc1c[nH]c2ccccc12)C(=O)N[C@@H]1C[C@H]2c3[nH]c4ccccc4c3C[C@H](C(=O)N[C@@H](Cc3ccccc3)C(N)=O)N2C1=O | 0.0259 | 0.829 | > 10 |
| CC(C)(C)OC(=O)N[C@H](Cc1c[nH]c2ccccc12)C(=O)N[C@H]1C[C@@H]2c3[nH]c4ccccc4c3C[C@@H](C(=O)N[C@@H](Cc3ccccc3)C(N)=O)N2C1=O | 0.817 | – | > 10 |
| O=C(N[C@H]1C[C@@H]2c3[nH]c4ccccc4c3C[C@@H](C(=O)N[C@@H](Cc3ccccc3)C(=O)O)N2C1=O)OCc1ccccc1 | – | – | > 10 |
| CC(C)(C)OC(=O)N[C@@H](Cc1c[nH]c2ccccc12)C(=O)N[C@H]1C[C@@H]2c3[nH]c4ccccc4c3C[C@@H](C(=O)N[C@H](Cc3ccccc3)C(N)=O)N2C1=O | > 1 | – | 0.524 |
| CC(C)(C)OC(=O)N[C@@H](Cc1c[nH]c2ccccc12)C(=O)N[C@H]1CC[C@@H]2SC[C@@H](C(=O)N[C@@H](Cc3ccccc3)C(N)=O)N2C1=O | > 1 | – | > 10 |
| CC(C)(C)OC(=O)N[C@@H](Cc1c[nH]c2ccccc12)C(=O)N[C@@H]1C[C@H]2c3[nH]c4ccccc4c3C[C@H](C(=O)N[C@H](Cc3ccccc3)C(N)=O)N2C1=O | > 1 | – | > 10 |
| COC(=O)[C@@H](Cc1ccccc1)NC(=O)[C@@H]1Cc2c([nH]c3ccccc23)[C@H]2C[C@H](NC(=O)[C@@H](Cc3c[nH]c4ccccc34)NC(=O)OC(C)(C)C)C(=O)N21 | > 10 | – | > 10 |
| CC(C)(C)OC(=O)N[C@H](Cc1c[nH]c2ccccc12)C(=O)N[C@H]1C[C@@H]2c3[nH]c4ccccc4c3C[C@@H](C(=O)N[C@H](Cc3ccccc3)C(N)=O)N2C1=O | > 1 | – | 0.938 |
| CC(C)(C)OC(=O)N[C@@H](Cc1c[nH]c2ccccc12)C(=O)N[C@@H]1C[C@H]2c3[nH]c4ccccc4c3C[C@H](C(=O)N[C@@H](Cc3ccccc3)C(N)=O)N2C1=O | 0.0549 | 0.13 | > 10 |
| CSCC[C@H](NC(=O)[C@H](Cc1c[nH]c2ccccc12)NC(=O)OC(C)(C)C)C(=O)N[C@@H](CC(=O)O)C(=O)N[C@@H](Cc1ccccc1)C(N)=O | 1.8 | – | – |
